# Measured values as given in ChEMBL document CHEMBL3425469, “Discovery of imidazo[2,1-b]thiazole HCV NS4B inhibitors exhibiting synergistic effect with other direct-acting antiviral agents” (J Med Chem, 2015).
# What was measured:
# Hepatitis C virus [1] = assay: Antiviral activity against Hepatitis C virus genotype 1b Con 1 infected in human HuH7 cells at 10 nM after 72 hrs by luciferase assay in presence of 0.02 nM daclatasvir; assay type: functional, Hepacivirus hominis, Huh-7
# Method in brief: (§1)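 Stable Con1 GT1b bicistronic luciferase replicon in Huh-7 cells, 8000 cells/well. Test compound and a marketed DAA or clemizole added alone or together at varied concentrations, 0.5% DMSO final. 72 h at 37°C, then luciferase read with Bright-Glo. Inhibition expressed as % of untreated control, with cytotoxicity run in parallel. CI and DRI derived by the Chou–Talalay median-effect method.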
# Hepatitis C virus [2] = assay: Antiviral activity against Hepatitis C virus genotype 1b Con 1 infected in human HuH7 cells at 10 nM after 72 hrs by luciferase assay in presence of 240 nM sofobuvir; assay type: functional, Hepacivirus hominis, Huh-7; method in brief: as §1
# Hepatitis C virus [3] = assay: Antiviral activity against Hepatitis C virus genotype 1b Con 1 infected in human HuH7 cells at 10 nM after 72 hrs by luciferase assay in presence of 5 uM clemizole; assay type: functional, Hepacivirus hominis, Huh-7; method in brief: as §1
# Hepatitis C virus [4] = assay: Antiviral activity against Hepatitis C virus genotype 1b Con 1 infected in human HuH7 cells at 10 nM after 72 hrs by luciferase assay in presence of 10 uM clemizole; assay type: functional, Hepacivirus hominis, Huh-7; method in brief: as §1
# Hepatitis C virus [5] = assay: Antiviral activity against Hepatitis C virus genotype 1b Con 1 infected in human HuH7 cells at 10 nM after 72 hrs by luciferase assay in presence of 12.5 uM clemizole; assay type: functional, Hepacivirus hominis, Huh-7; method in brief: as §1
# Hepatitis C virus [6] = assay: Antiviral activity against Hepatitis C virus genotype 1b Con 1 infected in human HuH7 cells at 20 nM after 72 hrs by luciferase assay in presence of 12 nM simeprevir; assay type: functional, Hepacivirus hominis, Huh-7; method in brief: as §1
# Hepatitis C virus [7] = assay: Antiviral activity against Hepatitis C virus genotype 1b Con 1 infected in human HuH7 cells at 20 nM after 72 hrs by luciferase assay in presence of 0.02 nM daclatasvir; assay type: functional, Hepacivirus hominis, Huh-7; method in brief: as §1
# Hepatitis C virus [8] = assay: Antiviral activity against Hepatitis C virus genotype 1b Con 1 infected in human HuH7 cells at 20 nM after 72 hrs by luciferase assay in presence of 120 nM sofobuvir; assay type: functional, Hepacivirus hominis, Huh-7; method in brief: as §1
# Hepatitis C virus [9] = assay: Antiviral activity against Hepatitis C virus genotype 1b Con 1 infected in human HuH7 cells at 20 nM after 72 hrs by luciferase assay in presence of 7.5 uM clemizole; assay type: functional, Hepacivirus hominis, Huh-7
# Method in brief: (§2)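 Huh-7 cells stably carrying a GT1b Con1 bicistronic luciferase replicon, seeded at 8000 cells/well. The test compound and the partner DAA are dosed orthogonally at various concentrations, final 0.5% DMSO, then incubated 72 h at 37°C. Bright-Glo luciferase read-out gives replicon inhibition as % of untreated control. Cytotoxicity is checked in parallel by CellTiter-Fluor. CI and DRI are derived by the Chou–Talalay median-effect method.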
# Hepatitis C virus [10] = assay: Antiviral activity against Hepatitis C virus genotype 1b Con 1 infected in human HuH7 cells at 40 nM after 72 hrs by luciferase assay in presence of 3 nM simeprevir; assay type: functional, Hepacivirus hominis, Huh-7; method in brief: as §2
# Hepatitis C virus [11] = assay: Antiviral activity against Hepatitis C virus genotype 1b Con 1 infected in human HuH7 cells at 40 nM after 72 hrs by luciferase assay in presence of 0.04 nM daclatasvir; assay type: functional, Hepacivirus hominis, Huh-7; method in brief: as §2
# Hepatitis C virus [12] = assay: Antiviral activity against Hepatitis C virus genotype 1b Con 1 infected in human HuH7 cells at 40 nM after 72 hrs by luciferase assay in presence of 0.08 nM daclatasvir; assay type: functional, Hepacivirus hominis, Huh-7; method in brief: as §2
# Hepatitis C virus [13] = assay: Antiviral activity against Hepatitis C virus genotype 1b Con 1 infected in human HuH7 cells at 80 nM after 72 hrs by luciferase assay in presence of 24 nM simeprevir; assay type: functional, Hepacivirus hominis, Huh-7; method in brief: as §2
# Hepatitis C virus [14] = assay: Antiviral activity against Hepatitis C virus genotype 1b Con 1 infected in human HuH7 cells at 80 nM after 72 hrs by luciferase assay in presence of 60 nM sofobuvir; assay type: functional, Hepacivirus hominis, Huh-7; method in brief: as §2
# Hepatitis C virus [15] = assay: Antiviral activity against Hepatitis C virus genotype 1b Con 1 infected in human HuH7 cells at 160 nM after 72 hrs by luciferase assay in presence of 24 nM simeprevir; assay type: functional, Hepacivirus hominis, Huh-7; method in brief: as §1
# Hepatitis C virus [16] = assay: Antiviral activity against Hepatitis C virus genotype 1b Con 1 infected in human HuH7 cells at 160 nM after 72 hrs by luciferase assay in presence of 0.04 nM daclatasvir; assay type: functional, Hepacivirus hominis, Huh-7; method in brief: as §1
# Hepatitis C virus [17] = assay: Antiviral activity against Hepatitis C virus genotype 1b Con 1 infected in human HuH7 cells at 160 nM after 72 hrs by luciferase assay in presence of 0.16 nM daclatasvir; assay type: functional, Hepacivirus hominis, Huh-7; method in brief: as §1
# Hepatitis C virus [18] = assay: Antiviral activity against Hepatitis C virus genotype 1b Con1 infected in human HuH7 cells after 72 hrs by luciferase assay; assay type: functional, cell-based, Hepacivirus hominis; conditions: genotype 1b Con 1, Huh-7, 72 h
# Method in brief: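 Huh-7 cells stably carrying a genotype 1b Con1 bicistronic luciferase replicon, seeded at 8000 cells/well. Compounds were added at 0.5% DMSO final and incubated at 37°C for 72 h. Read-out was Bright-Glo luciferase, with cell proliferation measured by CellTiter-Fluor. EC50 is the mean of at least two independent runs. Some values are given as percent inhibition at 10 µM.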
# Hepatitis C virus [19] = assay: Antiviral activity against Hepatitis C virus genotype 1b harboring Q26R mutation transfected in human HuH7 cells after 72 hrs by luciferase assay; assay type: functional, cell-based, Hepacivirus hominis; conditions: Huh-7, 72 h
# Method in brief: (§3)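 Huh-7 cells were transiently electroporated with genotype 1b replicon RNA carrying the specified mutation and plated at 10000 cells/well. Compounds were added at 0.5% DMSO final for 72 h at 37°C. Read-out was Bright-Glo luciferase. EC50 is the mean of two independent runs within 2-fold of each other. A reference drug EC50 was measured alongside each mutant replicon to validate it.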
# Hepatitis C virus [20] = assay: Antiviral activity against Hepatitis C virus genotype 1b harboring V105M mutation transfected in human HuH7 cells after 72 hrs by luciferase assay; assay type: functional, cell-based, Hepacivirus hominis; conditions: Huh-7, 72 h; method in brief: as §3
# Hepatitis C virus [21] = assay: Antiviral activity against Hepatitis C virus genotype 1b Con 1 infected in human HuH7 cells at 2.5 nM after 72 hrs by luciferase assay in presence of 0.02 nM daclatasvir; assay type: functional, Hepacivirus hominis, Huh-7; method in brief: as §1
# Hepatitis C virus [22] = assay: Antiviral activity against Hepatitis C virus genotype 1b Con 1 infected in human HuH7 cells at 2.5 nM after 72 hrs by luciferase assay in presence of 0.04 nM daclatasvir; assay type: functional, Hepacivirus hominis, Huh-7; method in brief: as §1
# Hepatitis C virus [23] = assay: Antiviral activity against Hepatitis C virus genotype 1b Con 1 infected in human HuH7 cells at 2.5 nM after 72 hrs by luciferase assay in presence of 7.5 uM clemizole; assay type: functional, Hepacivirus hominis, Huh-7; method in brief: as §1
# Hepatitis C virus [24] = assay: Antiviral activity against Hepatitis C virus genotype 1b Con 1 infected in human HuH7 cells at 5 nM after 72 hrs by luciferase assay in presence of 12 nM simeprevir; assay type: functional, Hepacivirus hominis, Huh-7; method in brief: as §2
# Hepatitis C virus [25] = assay: Antiviral activity against Hepatitis C virus genotype 1b Con 1 infected in human HuH7 cells at 5 nM after 72 hrs by luciferase assay in presence of 0.02 nM daclatasvir; assay type: functional, Hepacivirus hominis, Huh-7; method in brief: as §2
# Hepatitis C virus [26] = assay: Antiviral activity against Hepatitis C virus genotype 1b Con 1 infected in human HuH7 cells at 5 nM after 72 hrs by luciferase assay in presence of 0.04 nM daclatasvir; assay type: functional, Hepacivirus hominis, Huh-7; method in brief: as §2
# Hepatitis C virus [27] = assay: Antiviral activity against Hepatitis C virus genotype 1b Con 1 infected in human HuH7 cells at 5 nM after 72 hrs by luciferase assay in presence of 0.16 nM daclatasvir; assay type: functional, Hepacivirus hominis, Huh-7; method in brief: as §2
# Hepatitis C virus [28] = assay: Antiviral activity against Hepatitis C virus genotype 1b Con 1 infected in human HuH7 cells at 5 nM after 72 hrs by luciferase assay in presence of 30 nM sofobuvir; assay type: functional, Hepacivirus hominis, Huh-7; method in brief: as §2
compound,measurement,setting,value
O=C(c1nc2scc(C3CC3)n2c1Cl)N1CCN(C2CCCC2)C(=O)C1,CI,Hepatitis C virus [1],1.14
same,CI,Hepatitis C virus [2],0.58
same,CI,Hepatitis C virus [3],0.82
same,CI,Hepatitis C virus [4],0.68
same,CI,Hepatitis C virus [5],0.81
same,CI,Hepatitis C virus [6],0.64
same,CI,Hepatitis C virus [7],0.98
same,CI,Hepatitis C virus [8],0.63
same,CI,Hepatitis C virus [9],0.56
same,CI,Hepatitis C virus [10],0.74
same,CI,Hepatitis C virus [11],0.54
same,CI,Hepatitis C virus [12],0.53
same,CI,Hepatitis C virus [13],0.87
same,CI,Hepatitis C virus [14],0.64
same,CI,Hepatitis C virus [15],0.87
same,CI,Hepatitis C virus [16],0.42
same,CI,Hepatitis C virus [17],0.65
same,EC50,Hepatitis C virus [18],16 nM
same,EC50,Hepatitis C virus [19],350 nM
same,EC50,Hepatitis C virus [20],27.2 µM
same,CI,Hepatitis C virus [21],1.2
same,CI,Hepatitis C virus [22],0.89
same,CI,Hepatitis C virus [23],0.72
same,CI,Hepatitis C virus [24],0.75
same,CI,Hepatitis C virus [25],1.21
same,CI,Hepatitis C virus [26],0.89
same,CI,Hepatitis C virus [27],0.88
same,CI,Hepatitis C virus [28],0.77
